≈ marks a conversion by molar mass, not a printed value.
Tests used:
Assay type in all cases: functional
Bacillus cereus [1] = test: Antimicrobial activity against Bacillus cereus ATCC 4342 by broth microdilution method
Method in brief: (§1)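 B. cereus ATCC 4342 went through stepwise selection for 20 cycles in cation-adjusted Mueller-Hinton broth with doubling drug dilutions. Each cycle was seeded from the previous day's 0.5× MIC wells, in two independent rounds per drug. Selectants showing a fourfold or greater MIC rise were passaged 5 days without drug. Their MICs were then read alongside the parent strain. Oritavancin assays carried 0.002% polysorbate 80 throughout.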

Bacillus cereus [2] = test: Antimicrobial activity against Bacillus cereus ATCC 4342 selected after 20 daily cycles of drug selection followed by 5 days of nonselective growth by broth microdilution method; settings: ATCC 4342, 120 h; method in brief: as §1
Bacillus cereus [3] = test: Ratio of MIC for Bacillus cereus ATCC 4342 selected after 20 daily cycles of drug selection followed by 5 days of nonselective growth to MIC for Bacillus cereus ATCC 4342; method in brief: as §1

SMILES	MIC (Bacillus cereus [1]) [µg/mL]	MIC (Bacillus cereus [2]) [µg/mL]	Ratio (Bacillus cereus [3])
CC1(C)S[C@@H]2[C@H](NC(=O)Cc3ccccc3)C(=O)N2[C@H]1C(=O)O [PENICILLIN G]	0.008 (≈ 0.0239 µM)	> 0.06	>8
CO[C@H]1/C=C/O[C@@]2(C)Oc3c(C)c(O)c4c(O)c(c(/C=N/N5CCN(C)CC5)c(O)c4c3C2=O)NC(=O)/C(C)=C\C=C\[C@H](C)[C@H](O)[C@@H](C)[C@@H](O)[C@@H](C)[C@H](OC(C)=O)[C@@H]1C [RIFAMPIN]	0.03 (≈ 0.0365 µM)	0.25 (≈ 0.304 µM)	8

— ChEMBL document CHEMBL1687708, “Efficacy of oritavancin in a murine model of Bacillus anthracis spore inhalation anthrax” (Antimicrob Agents Chemother, 2008)
